Results from ChEMBL document CHEMBL3352608, “Medicinal chemistry optimization of antiplasmodial imidazopyridazine hits from high throughput screening of a softfocus kinase library: part 2” (J Med Chem, 2014).
In brackets after ≈: the same amount, converted by molar mass. Values belong to the compound of their own block, whether it stands above or below them.

Key:
Plasmodium berghei [1] = assay: Antimalarial activity against Plasmodium berghei ANKA infected in mouse assessed as reduction in parasitemia at 3 mg/kg/day, po qd administered for 4 days relative to control; type: functional; parameters: Activity: scale not given: the % may be the effect or the level left
How it was run: (§1)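 Mice (n = 3) infected with GFP-transfected P. berghei ANKA; compound in HPMC suspension vehicle given orally once daily at 4, 24, 48 and 72 h after infection. Blood collected day 4 (96 h post-infection); parasitemia by flow cytometry (detection limit 0.1%). Activity = difference in mean % parasitemia between control and treated groups, as % of control.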

[2] = Selectivity index, ratio of IC50 for CHO cells to IC50 for Plasmodium falciparum; type: toxicity, cell-based; conditions: hamster, read-out: Ratio IC50
[3] = test system: CHO cells (Cricetulus griseus); assay: Selectivity index, ratio of IC50 for Chinese hamster CHO cells to IC50 for Plasmodium falciparum
[4] = (§2) Apparent half life in Sprague-Dawley rat at 3.6 mg/kg, po; type: ADME, organism-based; parameters: dose 3.6 mg/kg, route oral; conditions: Sprague-Dawley, in vivo, read-out: t1/2(app) (converted)
How it was run: (§3)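 Adult male Sprague-Dawley rats fasted overnight; dose 3.6 mg/kg prepared fresh, dissolved in water/0.01 M HCl/propylene glycol/ethanol/Tween 80 (1:2:1:0.1:0.1), given orally (1 mL) or intravenously (350 µL). Food returned 5 h post-dose. Heparinized blood taken at set time points, plasma held at -80°C, analysed by LC/MS/MS; parameters by non-compartmental analysis.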

[5] = test system: CHO cells (Cricetulus griseus); assay: Cytotoxicity against Chinese hamster CHO cells
[6] = Aqueous solubility of the compound at pH 6.5; type: physicochemical; conditions: buffer
[7] = Apparent half life in Sprague-Dawley rat at 3.6 mg/kg, iv; type: ADME, organism-based; parameters: dose 3.6 mg/kg, route intravenous; conditions: in vivo; how it was run: as §3
[8] = (§4) Tmax in Sprague-Dawley rat at 3.6 mg/kg, po; type: ADME, organism-based; parameters: dose 3.6 mg/kg, route oral; conditions: Sprague-Dawley, in vivo; how it was run: as §3
[9] = (§5) Cmax in Sprague-Dawley rat at 3.6 mg/kg, po; type: ADME, organism-based; parameters: dose 3.6 mg/kg, route oral; conditions: Sprague-Dawley, in vivo; how it was run: as §3
[10] = Volume of distribution at steady state in Sprague-Dawley rat at 3.6 mg/kg, iv; type: ADME, organism-based; parameters: dose 3.6 mg/kg, route intravenous; conditions: in vivo, read-out: Vdss; how it was run: as §3
[11] = Plasma concentration in mouse infected with Plasmodium berghei ANKA at 50 mg/kg/day, po after 4 hrs by HPLC analysis; type: ADME, organism-based; parameters: route oral
How it was run: (§6)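 P. berghei-infected mice dosed orally at 50 mg/kg daily for 4 days; blood sampled 1, 4 and 24 h after the first dose and analysed by HPLC for drug levels.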

[12] = Plasma concentration in mouse infected with Plasmodium berghei ANKA at 50 mg/kg/day, po after 1 hr by HPLC analysis; type: ADME, organism-based; parameters: route oral; how it was run: as §6
Plasmodium falciparum [13] = assay: Antiplasmodial activity against Plasmodium falciparum NF54 by [3H]hypoxanthine incorporation assay; type: functional, organism-based
How it was run: (§7)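 Modified [3H]-hypoxanthine incorporation assay on P. falciparum asexual cultures, chloroquine and artesunate as references in every run. IC50 values are means of ≥2 independent experiments; individual values mostly within 2-fold (maximum 3-fold).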

Rattus norvegicus [14] = assay: AUC (0 to infinity) in Sprague-Dawley rat at 3.6 mg/kg, po; type: ADME, organism-based, Plasma; parameters: time infinity, dose 3.6 mg/kg, route oral; conditions: in vivo; how it was run: as §3
Plasmodium berghei [15] = assay: Antimalarial activity against Plasmodium berghei ANKA infected in mouse assessed as reduction in parasitemia at 10 mg/kg/day, po qd administered for 4 days relative to control; type: functional; parameters: Activity: scale not given: the % may be the effect or the level left; how it was run: as §1
Plasmodium berghei [16] = assay: Antimalarial activity against Plasmodium berghei ANKA infected in mouse assessed as reduction in parasitemia at 50 mg/kg/day, po qd administered for 4 days relative to control; type: functional; parameters: Activity: scale not given: the % may be the effect or the level left; how it was run: as §1
CHO = assay: Cytotoxicity against CHO cells; type: cell-based, Cricetulus griseus; conditions: chinese hamster
Rattus norvegicus [17] = assay: AUC (0 to infinity) in Sprague-Dawley rat at 3.6 mg/kg, iv; type: ADME, organism-based, Plasma; parameters: time infinity, dose 3.6 mg/kg, route intravenous; conditions: in vivo; how it was run: as §3
[18] = Aqueous solubility of the compound at pH 2; type: physicochemical; conditions: buffer
Rattus norvegicus [19] = assay: (§8) Oral bioavailability in Sprague-Dawley rat at 3.6 mg/kg; type: ADME, organism-based; conditions: in vivo; how it was run: as §3
Rattus norvegicus [20] = assay: as §2; type: ADME, organism-based; parameters: dose 3.6 mg/kg, route oral; conditions: in vivo; how it was run: as §3
Rattus norvegicus [21] = assay: as §4; type: ADME, organism-based; parameters: dose 3.6 mg/kg, route oral; conditions: in vivo; how it was run: as §3
Rattus norvegicus [22] = assay: as §5; type: ADME, organism-based; parameters: dose 3.6 mg/kg, route oral; conditions: in vivo; how it was run: as §3
Plasmodium falciparum [23] = assay: Antiplasmodial activity against Plasmodium falciparum K1 by [3H]hypoxanthine incorporation assay; type: functional, organism-based; how it was run: as §7
[24] = as §8; type: ADME, organism-based; conditions: Sprague-Dawley, in vivo; how it was run: as §3

half-life [4]: 4.8 h
solubility [6]: < 5 µM
half-life [7]: 0.55 h
Tmax [8]: 8 h
Cmax [9]: 40 nM
Vd [10]: 0.73 L/kg
concentration at 4 h [11]: 20 nM
concentration at 1 h [12]: 80 nM
IC50 (Plasmodium falciparum [13]): 1.1 nM
AUC (Rattus norvegicus [14]): 0.36 µM·h
AUC (Rattus norvegicus [17]): 3.3 µM·h
solubility [18]: 61 µM (≈ 26.7 µg/mL)
bioavailability (Rattus norvegicus [19]): 11%
Compound: C[S+]([O-])c1ccc(-c2cnc3ccc(-c4cccc(S(=O)(=O)C5CC5)c4)nn23)cc1 (centres undefined)
Activity (Plasmodium berghei [1]): 98%
MSD (Plasmodium berghei [1]): 7 days
selectivity ratio [2]: > 1000
selectivity ratio [3]: > 1000
Activity [5]: Non-toxic
Activity (Plasmodium berghei [15]): 99.6%
MSD (Plasmodium berghei [15]): 8 days
Activity (Plasmodium berghei [16]): 99.8%
MSD (Plasmodium berghei [16]): >30 days
Activity (CHO): Non-toxic

Compound: CS(=O)(=O)c1ccc(-c2cnc3ccc(-c4cccc(S(=O)(=O)C5CC5)c4)nn23)cc1
t1/2(app) (Rattus norvegicus [20]): 4.8 h
solubility [6]: < 5 µM
Tmax (Rattus norvegicus [21]): 12 h
Cmax (Rattus norvegicus [22]): 1500 nM
Vd [10]: 2.3 L/kg
IC50 (Plasmodium falciparum [13]): 0.88 nM
AUC (Rattus norvegicus [14]): 27 µM·h
IC50 (Plasmodium falciparum [23]): 0.53 nM
AUC (Rattus norvegicus [17]): 121 µM·h
solubility [18]: 19 µM (≈ 8.62 µg/mL)
bioavailability [24]: 24%
